Source: ChEMBL document CHEMBL3758120, “Synthesis and Mechanism Studies of 1,3-Benzoazolyl Substituted Pyrrolo[2,3-b]pyrazine Derivatives as Nonintercalative Topoisomerase II Catalytic Inhibitors” (J Med Chem, 2016)
Calls of active or inactive are those of the source. The calls are words filed in the database; no cut-off is given here.

Columns and labels:
[1] = Antiproliferative activity against human HL60 cells after 48 hrs by MTT assay; type: functional, cell-based; settings: HL-60, 48 h
Outline: (§1)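 Cells seeded at 5000 per well and left overnight, then exposed to increasing concentrations (0-50 μM) for 48 h. […] HL-60/MX2 is a mitoxantrone-selected HL-60 derivative with reduced Topo IIα/β.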

[2] = Antiproliferative activity against human HL60/MX2 cells after 48 hrs by MTT assay; type: functional, cell-based; settings: HL60/MX2, 48 h; outline: as §1
[3] = molecular target: T1, DNA topoisomerase 2-alpha (Homo sapiens, UniProt P11388); experiment: Inhibition of purified human topoisomerase 2-mediated relaxation of supercoiled pBR322 DNA at 20 uM incubated for 30 mins by agarose gel electrophoresis
Outline: (§2)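 Reactions contained 0.2 μg supercoiled pBR322 in 50 mM Tris-HCl pH 8.0, 150 mM NaCl, 10 mM MgCl2, 0.5 mM DTT, 30 μg/ml BSA, normally 2 mM ATP (1, 2 or 4 mM in ATP-competition runs). Started with 1 U human Topo II, 30 min at 37 °C, stopped with sarcosyl buffer, run on 1% agarose 1.5 h at 75 V, gel-stained and imaged under UV.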

A549 = experiment: Antiproliferative activity against human A549 cells after 48 hrs by MTT assay; type: functional, cell-based; settings: A549, 48 h; outline: as §1
HEK293 = experiment: Cytotoxicity against HEK293 cells after 48 hrs by MTT assay; type: cell-based; settings: Homo sapiens, HEK293, 48 h
HeLa = experiment: Antiproliferative activity against human HeLa cells after 48 hrs by MTT assay; type: functional, cell-based; outline: as §1
Raji = experiment: Antiproliferative activity against human Raji cells after 48 hrs by MTT assay; type: functional, cell-based; outline: as §1
HL-60 = experiment: Resistance index, ratio of IC50 for human HL60/MX2 cells to IC50 for HL60 cells; type: functional
Outline: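 Resistance index calculated as MTT-derived IC50 (48 h exposure, 0-50 μM, A570 readout) in HL-60/MX2 divided by IC50 in parental HL-60.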

[4] = Antiproliferative activity against human MDA-MB-201 cells after 48 hrs by MTT assay; type: functional, cell-based; outline: as §1
K562 = experiment: Antiproliferative activity against human K562 cells after 48 hrs by MTT assay; type: functional, cell-based; settings: K562, 48 h; outline: as §1
[5] = molecular target: T2, DNA topoisomerase 1 (Homo sapiens) (UniProt P11387); experiment: Inhibition of recombinant human topoisomerase 1-mediated relaxation of supercoiled pBR322 DNA at 50 uM incubated for 30 mins by agarose gel electrophoresis
T2 sequence (whole entry): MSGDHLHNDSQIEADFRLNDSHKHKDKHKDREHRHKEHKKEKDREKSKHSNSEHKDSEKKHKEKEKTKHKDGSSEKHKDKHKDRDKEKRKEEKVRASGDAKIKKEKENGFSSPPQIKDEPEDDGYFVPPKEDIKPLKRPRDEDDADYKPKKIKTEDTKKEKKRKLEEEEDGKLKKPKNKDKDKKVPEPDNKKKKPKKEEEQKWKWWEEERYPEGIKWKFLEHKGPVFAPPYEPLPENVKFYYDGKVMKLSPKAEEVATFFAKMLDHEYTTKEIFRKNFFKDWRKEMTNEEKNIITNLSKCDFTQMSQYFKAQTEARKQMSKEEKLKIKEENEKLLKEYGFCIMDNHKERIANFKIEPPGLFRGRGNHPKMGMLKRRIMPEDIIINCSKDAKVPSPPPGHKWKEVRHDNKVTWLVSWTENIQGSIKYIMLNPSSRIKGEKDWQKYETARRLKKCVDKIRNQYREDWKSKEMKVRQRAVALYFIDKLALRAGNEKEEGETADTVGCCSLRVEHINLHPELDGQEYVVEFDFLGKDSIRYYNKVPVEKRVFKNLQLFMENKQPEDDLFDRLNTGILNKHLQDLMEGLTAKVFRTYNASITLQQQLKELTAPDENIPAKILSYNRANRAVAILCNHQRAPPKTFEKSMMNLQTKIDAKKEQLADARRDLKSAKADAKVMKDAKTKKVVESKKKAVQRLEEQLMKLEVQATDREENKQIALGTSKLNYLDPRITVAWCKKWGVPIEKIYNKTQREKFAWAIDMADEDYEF
Outline: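 Supercoiled pBR322 relaxed by Topo I with compound, incubated 30 min at 37 °C, stopped with 1% SDS dye, run on 1% agarose 1 h at 90 V in TAE, stained and imaged under UV; camptothecin as reference.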

[6] = molecular target: T1, DNA topoisomerase 2-alpha; experiment: Inhibition of purified human topoisomerase 2-mediated relaxation of supercoiled pBR322 DNA at 50 uM incubated for 30 mins by agarose gel electrophoresis; outline: as §2

T1 sequence (P11388 whole entry): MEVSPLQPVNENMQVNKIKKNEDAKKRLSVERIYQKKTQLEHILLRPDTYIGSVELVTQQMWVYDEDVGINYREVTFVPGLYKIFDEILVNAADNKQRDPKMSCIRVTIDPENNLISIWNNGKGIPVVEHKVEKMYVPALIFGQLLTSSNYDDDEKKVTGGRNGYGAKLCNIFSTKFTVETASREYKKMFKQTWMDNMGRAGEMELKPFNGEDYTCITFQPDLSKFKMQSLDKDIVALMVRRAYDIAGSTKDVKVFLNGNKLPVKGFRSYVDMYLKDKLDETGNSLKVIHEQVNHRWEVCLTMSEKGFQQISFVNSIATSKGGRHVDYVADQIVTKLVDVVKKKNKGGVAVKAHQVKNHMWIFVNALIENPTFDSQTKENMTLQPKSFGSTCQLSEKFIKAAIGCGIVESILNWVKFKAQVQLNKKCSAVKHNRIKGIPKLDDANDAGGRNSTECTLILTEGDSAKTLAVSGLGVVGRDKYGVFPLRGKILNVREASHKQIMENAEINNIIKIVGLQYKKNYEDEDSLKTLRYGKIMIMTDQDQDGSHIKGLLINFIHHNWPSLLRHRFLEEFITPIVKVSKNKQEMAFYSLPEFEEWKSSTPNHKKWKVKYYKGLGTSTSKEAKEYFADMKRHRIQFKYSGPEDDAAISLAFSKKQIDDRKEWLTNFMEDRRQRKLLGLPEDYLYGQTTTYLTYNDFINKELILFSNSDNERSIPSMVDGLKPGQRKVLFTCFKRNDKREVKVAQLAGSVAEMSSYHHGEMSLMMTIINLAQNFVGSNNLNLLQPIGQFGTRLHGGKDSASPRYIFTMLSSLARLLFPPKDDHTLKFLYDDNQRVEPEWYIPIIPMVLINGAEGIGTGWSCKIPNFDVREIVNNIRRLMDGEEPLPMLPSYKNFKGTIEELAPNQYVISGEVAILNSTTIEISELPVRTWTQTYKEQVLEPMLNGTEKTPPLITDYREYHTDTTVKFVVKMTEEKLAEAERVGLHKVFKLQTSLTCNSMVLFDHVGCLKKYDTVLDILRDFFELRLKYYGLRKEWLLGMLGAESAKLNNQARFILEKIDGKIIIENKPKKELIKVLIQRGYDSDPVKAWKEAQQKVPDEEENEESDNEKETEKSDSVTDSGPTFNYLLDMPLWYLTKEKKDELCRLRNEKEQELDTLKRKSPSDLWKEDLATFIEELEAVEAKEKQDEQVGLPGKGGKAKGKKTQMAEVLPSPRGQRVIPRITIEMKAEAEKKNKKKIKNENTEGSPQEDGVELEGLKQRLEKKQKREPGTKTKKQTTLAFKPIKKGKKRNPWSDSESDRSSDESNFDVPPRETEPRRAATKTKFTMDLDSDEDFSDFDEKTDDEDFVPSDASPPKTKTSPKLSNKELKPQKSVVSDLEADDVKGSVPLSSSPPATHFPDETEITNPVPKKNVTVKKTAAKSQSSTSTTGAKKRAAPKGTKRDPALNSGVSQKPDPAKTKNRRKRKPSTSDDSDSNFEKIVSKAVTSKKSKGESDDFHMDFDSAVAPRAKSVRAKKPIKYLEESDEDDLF

inhibition [3]	IC50 (A549) [µM]	IC50 (HeLa) [µM]	IC50 (Raji) [µM]	IC50 (K562) [µM]	inhibition [5]	inhibition [6]	Compound	IC50 [1] [µM]	IC50 [2] [µM]	IC50 (HEK293) [µM]	Ratio IC50 (HL-60)	IC50 [4] [µM]
Active	1.72	1.61	0.92	1.01	–	–	CCN(CC)CCCCn1c(N)c(-c2nc3ccccc3n2C)c2nc(C#N)c(C#N)nc21	0.7	1.73	3.16	2.5	2.89
Active	8.87	0.72	2.99	1.8	–	–	CN(C)CCCn1c(N)c(-c2nc3ccccc3s2)c2nc(C#N)c(C#N)nc21	0.51	1.31	4.29	2.5	2.93
–	> 50	> 50	> 50	> 50	inactive	inactive	Cn1c(N)c(-c2nc3ccccc3[nH]2)c2nc(C#N)c(C#N)nc21	> 50	> 50	> 50	–	> 50
Active	6.15	0.46	0.32	1.45	–	–	CN(C)CCCCn1c(N)c(-c2nc3ccccc3n2C)c2nc(C#N)c(C#N)nc21	0.74	2.58	3.87	3.5	1.79
–	> 50	> 50	> 50	> 50	inactive	inactive	N#Cc1nc2c(-c3nc4ccccc4[nH]3)c(N)n(CCc3cc4ccccc4[nH]3)c2nc1C#N	> 50	> 50	> 50	–	> 50
–	1.97	> 50	> 50	> 50	inactive	inactive	CCCn1c(N)c(-c2nc3ccccc3[nH]2)c2nc(C#N)c(C#N)nc21	45.2	> 50	> 50	–	> 50
Active	11.2	10.1	1.07	11.3	–	–	CN(C)CCCCn1c(-c2c(N)n(C)c3nc(C#N)c(C#N)nc23)nc2ccccc21	2.27	2.81	7.13	1.2	6.48
–	5.75	15.6	2.62	1.26	inactive	inactive	CN1CCN(CCCn2c(N)c(-c3nc4ccccc4[nH]3)c3nc(C#N)c(C#N)nc32)CC1	0.75	3.32	6.26	4.4	4.52
–	> 50	8.88	8.32	6.34	inactive	inactive	CN(C)CCn1c(N)c(-c2nc3ccccc3[nH]2)c2nc(C#N)c(C#N)nc21	2.22	3.78	9.73	1.7	43.5
–	> 50	> 50	5.52	> 50	inactive	inactive	N#Cc1nc2c(-c3nc4ccccc4[nH]3)c(N)n(CCO)c2nc1C#N	> 50	> 50	> 50	–	> 50
–	> 50	> 50	14.4	7.72	inactive	inactive	N#Cc1nc2c(-c3nc4ccccc4[nH]3)c(N)n(CCCN3CCOCC3)c2nc1C#N	> 50	5.57	> 50	–	> 50
–	6.11	6.68	3.38	3.46	inactive	inactive	N#Cc1nc2c(-c3nc4ccccc4[nH]3)c(N)n(CCCN3CCCCC3)c2nc1C#N	1.68	1.01	6.72	0.6	6.23
–	> 50	> 50	> 50	6.48	inactive	inactive	N#Cc1nc2c(-c3nc4ccccc4[nH]3)c(N)n(CCN3CCCC3)c2nc1C#N	4.76	> 50	18.3	–	> 50
–	> 50	> 50	> 50	> 50	inactive	inactive	CCCCn1c(N)c(-c2nc3ccccc3[nH]2)c2nc(C#N)c(C#N)nc21	> 50	> 50	> 50	–	> 50
–	> 50	> 50	2.78	> 50	inactive	inactive	COc1ccc(CCn2c(N)c(-c3nc4ccccc4[nH]3)c3nc(C#N)c(C#N)nc32)cc1	> 50	> 50	> 50	–	> 50
–	40.5	> 50	> 50	6.55	inactive	–	CN1CCN(CCn2c(N)c(-c3nc4ccccc4[nH]3)c3nc(C#N)c(C#N)nc32)CC1	4.3	6.49	10.9	1.5	9.11
–	> 50	> 50	1.96	8	inactive	inactive	CN(C)CCn1c(N)c(-c2nc3ccccc3s2)c2nc(C#N)c(C#N)nc21	1.67	> 50	11.8	–	> 50
–	> 50	> 50	> 50	> 50	inactive	inactive	N#Cc1nc2c(-c3nc4ccccc4[nH]3)c(N)n(CCCO)c2nc1C#N	> 50	> 50	> 50	–	> 50
–	> 50	11.6	8.95	2.49	inactive	inactive	CCN(CC)CCn1c(N)c(-c2nc3ccccc3[nH]2)c2nc(C#N)c(C#N)nc21	1.88	7.15	12.2	3.8	25.4
–	> 50	> 50	2.88	> 50	inactive	inactive	N#Cc1nc2c(-c3nc4ccccc4[nH]3)c(N)n(CCN3CCOCC3)c2nc1C#N	9.04	> 50	22.3	–	> 50
–	> 50	> 50	> 50	> 50	inactive	inactive	CCn1c(N)c(-c2nc3ccccc3[nH]2)c2nc(C#N)c(C#N)nc21	> 50	> 50	> 50	–	> 50
